# Measured values from ChEMBL document CHEMBL1129524, “Potent inhibitors of acyl-CoA:cholesterol acyltransferase. 2. Structure-activity relationships of novel N-(2,2-dimethyl-2,3-dihydrobenzofuran-7-yl)amides” (J Med Chem, 1996).
# pIC50: −log10 of the molar value.
# Tests used:
# O-acyltransferase = O-acyltransferase (Oryctolagus cuniculus, UniProt G1SFD9); assay: Inhibitory activity against Acyl coenzyme A:cholesterol acyltransferase 1 obtained from rabbit intestine microsomes
# Method in brief: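 Enzyme source was small-intestinal mucosa microsomes from cholesterol-fed rabbits. The substrate was [1-¹⁴C]oleoyl-CoA.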
# Rattus norvegicus [1] = organism: Rattus norvegicus; assay: Inhibitory activity against foam cell formation (acetyl-LDL-induced cholesteryl ester accumulation) in rat peritoneal macrophages; format: functional
# Method in brief: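 Peritoneal macrophages were prepared from rats. The IC₅₀ was determined for inhibition of acetyl-human-LDL-induced cellular cholesteryl ester accumulation.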
# Rattus norvegicus [2] = assay: Total cholesterol lowering activity tested by administered orally to cholesterol fed rats at dose 0.3(mg/kg) once a day for 3 days; format: functional
# Method in brief: (§1)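 Male Wistar rats received the compound orally once daily for 3 days. Each night they ate a diet with 2% cholesterol, 1% cholic acid, 20% casein, 45% sucrose, 12% coconut oil, 4% KC flock, 1% vitamin mix, 7% mineral mix and 8% dried fish powder. Serum total cholesterol was then measured. Activity is the observed reduction as a percentage of the control-minus-normal difference.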
# Rattus norvegicus [3] = assay: Total cholesterol lowering activity tested by administered orally to rats at dose 1(mg/kg) once a day for 3 days; format: functional; method in brief: as §1
# Rattus norvegicus [4] = assay: Total cholesterol lowering activity tested by administered orally to rats at dose 10(mg/kg) once a day for 3 days; format: functional; method in brief: as §1
# [5] = target: Sterol O-acyltransferase 1 (Oryctolagus cuniculus); assay: Inhibitory activity against Acyl coenzyme A:cholesterol acyltransferase 1 obtained from rabbit liver microsomes
# Rattus norvegicus [6] = assay: Total cholesterol lowering activity tested by administered orally to rats at dose 3(mg/kg) once a day for 3 days; format: functional; method in brief: as §1
# Rattus norvegicus [7] = assay: Total cholesterol lowering activity tested by administered orally to cholesterol fed rats at dose 3(mg/kg) once a day for 3 days; format: functional; method in brief: as §1
Structure (SMILES),pIC50 (O-acyltransferase),further results
Cc1cc(C)c(NC(=O)C(C)(C)CCCOc2ccc(Cl)cc2)c2c1CC(C)(C)O2,6.59,–
CCCCCCCCC(C)(C)C(=O)Nc1c(C)cc(C)c2c1OC(C)(C)C2,6.85,–
CCCOCCCCCCOc1ccc(C(=O)Nc2c(C)cc(C)c3c2OC(C)(C)C3)cc1,< 6.70,–
CCCCCCCCCCC(C)(C)C(=O)Nc1c(C)cc(C)c2c1OC(C)(C)C2,–,pIC50 (Rattus norvegicus [1]): 6.19; Change (Rattus norvegicus [2]): -44%; Change (Rattus norvegicus [3]): -61%
CCCCCCCCCCC1(C(=O)Nc2cccc3c2OC(C)(C)C3)CCCC1,6.30,–
Cc1cc(C)c(NC(=O)C(C)(C)CCCCc2ccccc2)c2c1CC(C)(C)O2,6.68,–
CCCCCCCCCCC1(C(=O)Nc2c(C)cc(C)c3c2OC(C)(C)C3)CCCC1,6.77,–
Cc1cc(C)c(NC(=O)C(C)(C)CCCCOc2ccc(Cl)cc2)c2c1CC(C)(C)O2,6.48,Change (Rattus norvegicus [4]): -61%
CCCCCCCCCCC(C)(C)C(=O)Nc1c(OC)ccc2c1OCCC2=O,–,pIC50 (Rattus norvegicus [1]): 6.80; Change (Rattus norvegicus [2]): -66%; pIC50 [5]: 7.80
Cc1cc(C)c(NC(=O)C(C)(C)CCCCCOc2ccc(Cl)cc2)c2c1CC(C)(C)O2,6.82,Change (Rattus norvegicus [3]): -64%
CCCCCCCCCCCCCCCC(=O)Nc1cccc2c1OC(C)(C)C2,6.05,–
CCCCCCCCCCC1(C(=O)Nc2c(C)ccc3c2OC(C)(C)C3)CCCC1,6.62,Change (Rattus norvegicus [4]): -52%
Cc1cc(C)c(NC(=O)C(C)(C)CCCCCc2ccccc2)c2c1CC(C)(C)O2,6.92,Change (Rattus norvegicus [4]): -66%
CCCCCCCCCCC(C)(C)C(=O)Nc1c(C)c(N(C)C)c(C)c2c1OC(C)(C)C2,–,pIC50 (Rattus norvegicus [1]): 7.52; Change (Rattus norvegicus [2]): -71%; Change (Rattus norvegicus [3]): -88%
Cc1cc(C)c(NC(=O)C(C)(C)CCCCCCOCC(C)C)c2c1CC(C)(C)O2,–,Change (Rattus norvegicus [4]): -62%
Cc1cc(C)c(NC(=O)C(C)(C)CCCCOCc2ccccc2)c2c1CC(C)(C)O2,–,Change (Rattus norvegicus [4]): -50%
Cc1cc(C)c(NC(=O)c2ccc(OCCCCCCOc3ccc(Cl)cc3)cc2)c2c1CC(C)(C)O2,< 6.70,–
CCCCCCCCOc1ccc(C(=O)Nc2c(C)cc(C)c3c2OC(C)(C)C3)cc1,< 6.70,–
Cc1cc(C)c(NC(=O)C(C)(C)CCCCCCN2CCCCC2)c2c1CC(C)(C)O2,< 6.30,–
CCCCCCCCCCC(C)(C)C(=O)Nc1c(OC)cc(OC)cc1OC [CL-976],–,pIC50 (Rattus norvegicus [1]): 5.42; Change (Rattus norvegicus [7]): -50%

# The remaining molecules from weak to strong by pIC50 (O-acyltransferase), led by results:
pIC50 (O-acyltransferase),Structure (SMILES),further results
7.05,CCCCCCCCCCCCOc1ccc(C(=O)Nc2c(C)cc(C)c3c2OC(C)(C)C3)cc1,–
7.07,Cc1cc(C)c(NC(=O)C(C)(C)CCCCCOc2ccccc2)c2c1CC(C)(C)O2,–
7.09,Cc1cc(C)c(NC(=O)C(C)(C)CCCCCCc2ccccc2)c2c1CC(C)(C)O2,–
7.12,Cc1cc(C)c(NC(=O)C(C)(C)CCCCCCOc2ccc(Cl)cc2)c2c1CC(C)(C)O2,pIC50 (Rattus norvegicus [1]): 5.82; Change (Rattus norvegicus [2]): -64%; Change (Rattus norvegicus [3]): -75%
7.23,CCCCCCCCCCC(C)(C)C(=O)Nc1c(C)c(N)c(C)c2c1OC(C)(C)C2,–
7.30,Cc1ccc(OCCCCCCC(C)(C)C(=O)Nc2c(C)cc(C)c3c2OC(C)(C)C3)cc1,–
7.40,Cc1cc(C)c(NC(=O)C(C)(C)CCCc2ccc(CC(C)C)cc2)c2c1CC(C)(C)O2,Change (Rattus norvegicus [6]): -57%
7.44,CCCCCCCCCCC(C)(C)C(=O)Nc1c(C)c([N+](=O)[O-])c(C)c2c1OC(C)(C)C2,–
7.48,CCCCCCCCCCCCC(C)(C)C(=O)Nc1c(C)cc(C)c2c1OC(C)(C)C2,–
7.52,CCCCCCCCCCOc1ccc(C(=O)Nc2c(C)cc(C)c3c2OC(C)(C)C3)cc1,Change (Rattus norvegicus [6]): 0%
7.59,CCCCCCCCCCCCCCCC(=O)Nc1c(C)cc(C)c2c1OC(C)(C)C2,–
